Source: ChEMBL document CHEMBL1144689, “Antileukemic activity of genistein, a major isoflavone present in soy products” (J Nat Prod, 2008)
Activity calls are given as the source filed them. The rule behind the calls is not given here.

Key:
[1] = system: L1210; assay: Growth inhibition of mouse L1210 cells at 20 uM after 12 hrs; format: functional; details: L1210, 12 h, read-out: GI
Procedure, shortened: (§1)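 For L1210 (RPMI-1640, 5% heat-inactivated FCS, 6 µM 2-mercaptoethanol), log-phase cultures at 2 × 10^4 cells/mL were given 1–20 µM for 12, 24 or 48 h. Coulter particle counter counts were expressed as % growth inhibition versus untreated control. IG50 was taken at 24 h. Triplicate, three repeats, mean ± SEM.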

[2] = system: L1210; assay: Antileukemic activity against mouse L1210 cells at 2 uM after 24 hrs by clonogenic assay; format: functional
Procedure, shortened: (§2)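 Murine L1210 cells cultured in RPMI-1640 with 5% heat-inactivated FCS and 6 µM 2-mercaptoethanol. Log-phase cells at 2 × 10^4 cells/mL exposed to 1–20 µM for 12, 24 or 48 h, then drug removed by centrifugation. 100 cells plated in 0.45% soft agar with 10% serum. Colonies >50 cells counted at day 7. Result as % relative to untreated control. Triplicate, three repeats, mean ± SEM.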

[3] = system: HL-60; assay: Growth inhibition of human HL60 cells at 5 uM after 48 hrs; format: functional; details: HL-60, 48 h, read-out: GI
Procedure, shortened: (§3)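 Human leukemic cells (RPMI-1640, 10% heat-inactivated FBS), log phase, seeded at 2 × 10^4 cells/mL. Exposed to 1, 2, 5, 10 or 20 µM (DMSO stock). Cell number counted with a Coulter particle counter at 48 h. Growth inhibition as % of untreated control. IG50 is the concentration giving 50% inhibition. Triplicate, three repeats, mean ± SEM.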

[4] = system: L1210; assay: Antileukemic activity against mouse L1210 cells at 2 uM after 48 hrs by clonogenic assay; format: functional; procedure, shortened: as §2
[5] = system: L1210; assay: Induction of p15CDKN2B re-expression in mouse L1210 cells at 1 to 20 uM after 24 hrs by RT-PCR; format: functional, cell-based
Procedure, shortened: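 Murine L1210 cells exposed to 1–20 µM for 24 h. RNA analysed by RT-PCR for p15CDKN2B, with 18S rRNA as reference. Cycle number set within the exponential phase. Products run on 2% agarose and stained with ethidium bromide. Repeated twice.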

[6] = system: L1210; assay: Growth inhibition of mouse L1210 cells at 1 uM after 12 hrs; format: functional; details: L1210, 12 h, read-out: GI; procedure, shortened: as §1
[7] = system: MOLT-3; assay: Antileukemic activity against human MOLT3 cells at 1 uM after 24 hrs by clonogenic assay; format: functional
Procedure, shortened: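 Log-phase cells at 2 × 10^4 cells/mL in RPMI-1640 with 10% heat-inactivated FBS, 37 °C, 5% CO2. Drug (DMSO stock) at 1, 2, 5, 10 or 20 µM for 24 h, removed by centrifugation. 100 cells plated in 0.45% soft agar with 20% serum. Colonies >50 cells counted after 15 days. Loss of clonogenicity as % of untreated control. Triplicate, three repeats, mean ± SEM.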

[8] = system: L1210; assay: Growth inhibition of mouse L1210 cells after 24 hrs; format: functional; procedure, shortened: as §1
[9] = system: L1210; assay: Antileukemic activity against mouse L1210 cells at 1 uM after 12 hrs by clonogenic assay; format: functional; procedure, shortened: as §2
[10] = system: L1210; assay: Antileukemic activity against mouse L1210 cells at 10 uM after 48 hrs by clonogenic assay; format: functional; procedure, shortened: as §2
[11] = system: L1210; assay: Growth inhibition of mouse L1210 cells at 5 uM after 12 hrs; format: functional; details: L1210, 12 h, read-out: GI; procedure, shortened: as §1
[12] = system: HL-60; assay: Antileukemic activity against human HL60 cells after 24 hrs by clonogenic assay; format: functional; details: HL-60, 24 h, read-out: LC50 (the source's name)
Procedure, shortened: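 Log-phase cells seeded at 2 × 10^4 cells/mL in RPMI-1640 with 10% heat-inactivated FBS at 37 °C, 5% CO2, then exposed 24 h to 1–20 µM (DMSO stock). Drug washed out by centrifugation. 100 cells plated in 0.45% soft agar with 20% serum for 15 days, and colonies (>50 cells) counted. Loss of clonogenicity is relative to untreated control. Triplicates, repeated three times, mean ± SEM. LC50 read from the dose curve.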

[13] = system: L1210; assay: Growth inhibition of mouse L1210 cells at 10 uM after 48 hrs; format: functional; details: L1210, 48 h, read-out: GI; procedure, shortened: as §1
[14] = Growth inhibition of human KG1a cells at 5 uM after 48 hrs; format: functional; details: KG-1a; procedure, shortened: as §3
[15] = system: L1210; assay: Growth inhibition of mouse L1210 cells at 10 uM after 12 hrs; format: functional; details: L1210, 12 h, read-out: GI; procedure, shortened: as §1
[16] = system: L1210; assay: Growth inhibition of mouse L1210 cells at 20 uM after 48 hrs; format: functional; details: L1210, 48 h, read-out: GI; procedure, shortened: as §1
[17] = system: Raji; assay: Growth inhibition of human Raji cells at 5 uM after 48 hrs; format: functional; details: read-out: GI; procedure, shortened: as §3
[18] = system: L1210; assay: Antileukemic activity against mouse L1210 cells at 20 uM after 12 hrs by clonogenic assay; format: functional; procedure, shortened: as §2
[19] = system: L1210; assay: Growth inhibition of mouse L1210 cells at 5 uM after 24 hrs; format: functional; details: L1210, 24 h, read-out: GI; procedure, shortened: as §1
[20] = system: L1210; assay: Growth inhibition of mouse L1210 cells at 2 uM after 24 hrs; format: functional; details: L1210, 24 h, read-out: GI; procedure, shortened: as §1
[21] = system: L1210; assay: Antileukemic activity against mouse L1210 cells at 1 uM after 48 hrs by clonogenic assay; format: functional; procedure, shortened: as §2
[22] = Half life in CD2F1 mouse; format: ADME, organism-based; details: in vivo
[23] = system: L1210; assay: Antileukemic activity against mouse L1210 cells at 1 uM after 24 hrs by clonogenic assay; format: functional; procedure, shortened: as §2
[24] = system: L1210; assay: Growth inhibition of mouse L1210 cells at 1 uM after 48 hrs; format: functional; details: L1210, 48 h, read-out: GI; procedure, shortened: as §1
[25] = system: L1210; assay: Growth inhibition of mouse L1210 cells at 2 uM after 12 hrs; format: functional; details: L1210, 12 h, read-out: GI; procedure, shortened: as §1
[26] = system: MOLT-3; assay: Growth inhibition of human MOLT3 cells after 48 hrs; format: functional; procedure, shortened: as §3

## O=c1c(-c2ccc(O)cc2)coc2cc(O)cc(O)c12 [GENISTEIN]
[1]
  inhibition of growth at 20 µM: 54.2%
[2]
  Activity: 13%
[3]
  inhibition of growth at 5 µM: > 10%
[4]
  Activity: 8.9%
[5]
  Activity: Active
[6]
  inhibition of growth at 1 µM: 3.2%
[7]
  Activity: >10%
[8]
  IG50: 18.5 µM
[9]
  Activity: 11%
[10]
  Activity: 81.1%
[11]
  inhibition of growth at 5 µM: 15.1%
[12]
  CC50: 6.3 µM
[13]
  inhibition of growth at 10 µM: 79.2%
[14]
  inhibition at 5 µM: > 10%
[15]
  inhibition of growth at 10 µM: 23.8%
[16]
  inhibition of growth at 20 µM: 93.1%
[17]
  inhibition of growth at 5 µM: > 10%
[18]
  Activity: 100%
[19]
  inhibition of growth at 5 µM: 28.5%
[20]
  inhibition of growth at 2 µM: 11.4%
[21]
  Activity: 11.9%
[22]
  half-life: < 15 min
[23]
  Activity: 6%
[24]
  inhibition of growth at 1 µM: 13.2%
[25]
  inhibition of growth at 2 µM: 6.2%
[26]
  IG50: 12.7 µM
